ChEMBL document CHEMBL1156779, “Biotin derivatives carrying two chelating DOTA units. Synthesis, in vitro evaluation of biotinidases resistance, avidin binding, and radiolabeling tests” (J Med Chem, 2010)

Key:
[1] = Displacement of HABA from avidin
Procedure, shortened: (§1)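 HABA competition in cuvettes. HABA/avidin complex formed at final avidin 7.6 μM and […], then competitors added at various concentrations. Absorbance read at 500 nm. Triplicate runs. % inhibition computed from absorbance with competitor against absorbance without competitor, each corrected for the blank without HABA/Av complex.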

[2] = Displacement of HABA from avidin at 31 uM; procedure, shortened: as §1
[3] = Binding affinity to avidin by thermal stability study
Procedure, shortened: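 Far-UV CD of avidin/ligand complexes. Thermal unfolding followed by the fall in dichroic signal at 225 nm over 25-95 °C. Settings: bandwidth 1 nm, response 0.5 s, data pitch 1 °C, slope 10 °C/min. Full spectrum (195-260 nm) recorded every 5 °C increment, each spectrum an average of three. Inflection point of the melting curve taken as the read-out.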

Serum = assay: Stability in normal mouse serum after 2 hrs; assay type: ADME, cell-free
Procedure, shortened: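 Freshly collected normal mouse serum (50 μL) used as biotinidase source, mixed with sample and brought to 500 μL in 100 mM sodium acetate pH 5.5. Incubated at 37 °C for up to 2 h. Aliquots taken before and after incubation, diluted 10-fold in 0.08% TFA, then analysed by C18 RP-HPLC-ESI-MS (2-60% B over 20 min, 0.2 mL/min) for release of free biotin and recovery of parent.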

O=C(O)CN1CCN(CC(=O)O)CCN(CC(=O)NCCCCCCN(CCCCCCNC(=O)CN2CCN(CC(=O)O)CCN(CC(=O)O)CCN(CC(=O)O)CC2)CC(=O)NCCCCCCNCCCCC[C@@H]2SC[C@@H]3NC(=O)N[C@@H]32)CCN(CC(=O)O)CC1
Activity [1]: Dose-dependent effect
inhibition [2]: 64%

O=C(O)CCCC[C@@H]1SC[C@@H]2NC(=O)N[C@@H]21
inhibition [2]: 100%

O=C(O)CN1CCN(CC(=O)O)CCN(CC(=O)NCCCN(CCCNC(=O)CN2CCN(CC(=O)O)CCN(CC(=O)O)CCN(CC(=O)O)CC2)CC(=O)NCCCCCCNCCCCC[C@@H]2SC[C@@H]3NC(=O)N[C@@H]32)CCN(CC(=O)O)CC1
Activity [1]: Dose-dependent effect
inhibition [2]: 66%
Stability [3]: 90 °C

O=C(O)CN1CCN(CC(=O)O)CCN(CC(=O)NCCCN(CCCNC(=O)CN2CCN(CC(=O)O)CCN(CC(=O)O)CCN(CC(=O)O)CC2)CC(=O)NCCCCC(NC(=O)CCCC[C@@H]2SC[C@@H]3NC(=O)N[C@@H]32)C(=O)O)CCN(CC(=O)O)CC1 (stereo partly drawn)
Activity [1]: Dose-dependent effect
inhibition [2]: 95%
Stability [3]: > 95 °C

O=C(O)CN1CCN(CC(=O)O)CCN(CC(=O)NCCCN(CCCNC(=O)CN2CCN(CC(=O)O)CCN(CC(=O)O)CCN(CC(=O)O)CC2)CC(=O)Nc2ccc(C(=O)NCCCCC(NC(=O)CCCC[C@@H]3SC[C@@H]4NC(=O)N[C@@H]43)C(=O)O)cc2)CCN(CC(=O)O)CC1 (stereo partly drawn)
Activity [1]: Dose-dependent effect
inhibition [2]: 97%
Stability [3]: > 95 °C
Stability (Serum): Stable
